Each block holds one compound with its values, some of them ahead of it.
Experiments:
[1] = target: Sigma non-opioid intracellular receptor 1 (Homo sapiens, UniProt Q99720); assay: Displacement of [3H]-Pentazocine from sigma 1 receptor (unknown origin) expressed in HEK293T cell membranes
[2] = Displacement of [3H]-DTG from sigma 2 receptor (unknown origin) expressed in HEK293T cell membranes; set-up: species or system Homo sapiens
[3] = species on record: Homo sapiens; assay: Selectivity index, ratio of Ki for displacement of [3H]-Pentazocine from sigma 1 receptor (unknown origin) expressed in HEK293T cell membranes to KI for displacement of [3H]-DTG from sigma 2 receptor (unknown origin) expressed in HEK293T cell membranes
Procedure, shortened: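 Sigma-1 and sigma-2 binding was run by the NIMH Psychoactive Drug Screening Program. pKi is the mean of three independent experiments, each done at least in triplicate. The index is the ratio of the two receptor Ki values.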

[4] = tested on: MDA-MB-231; assay: Cytotoxicity against human MDA-MB-231 cells assessed as reduction in cell viability incubated for 24 hrs by resazurin reagent based fluorescent assay; format: functional; conditions: MDA-MB-231, 24 h
Procedure, shortened: (§1)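 Cells seeded at 20,000 per well, attached overnight in experimental medium with 5% FBS at 37 °C, then exposed to varying concentrations of σ2 ligands in 1:9 DMSO/acetone (cisplatin in 0.9% saline) for 24, 48 or 72 h, with re-dosing every 24 h. Matched vehicle controls. Read-out is 0.02% resazurin for 2-3 h, fluorescence ex 560/em 590 nm, viability as % of control. IC50 from non-linear regression of log concentration.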

[5] = tested on: MDA-MB-231; assay: Cytotoxicity against human MDA-MB-231 cells assessed as reduction in cell viability incubated for 48 hrs by resazurin reagent based fluorescent assay; format: functional; conditions: MDA-MB-231, 48 h; procedure, shortened: as §1
[6] = tested on: MDA-MB-231; assay: Cytotoxicity against human MDA-MB-231 cells assessed as reduction in cell viability incubated for 72 hrs by resazurin reagent based fluorescent assay; format: functional; conditions: MDA-MB-231, 72 h; procedure, shortened: as §1
[7] = tested on: HEK293; assay: Cytotoxicity against HEK293 cells assessed as reduction in cell viability incubated for 72 hrs by resazurin reagent based fluorescent assay; conditions: Homo sapiens, HEK293, 72 h; procedure, shortened: as §1
[8] = tested on: MDA-MB-468; assay: Cytotoxicity against human MDA-MB-468 cells assessed as reduction in cell viability resazurin reagent based fluorescent assay; format: functional; procedure, shortened: as §1
[9] = tested on: MCF-10A; assay: Cytotoxicity against human MCF10A cells assessed as reduction in cell viability resazurin reagent based fluorescent assay; procedure, shortened: as §1
[10] = tested on: A549; assay: Cytotoxicity against human A549 cells assessed as reduction in cell viability resazurin reagent based fluorescent assay; format: functional; procedure, shortened: as §1
[11] = tested on: PC-3; assay: Cytotoxicity against human PC3 cells assessed as reduction in cell viability resazurin reagent based fluorescent assay; format: functional; procedure, shortened: as §1
[12] = tested on: MIA PaCa-2; assay: Cytotoxicity against human MIAPaCa2 cells assessed as reduction in cell viability resazurin reagent based fluorescent assay; format: functional; procedure, shortened: as §1
[13] = tested on: PANC-1; assay: Cytotoxicity against human PANC1 cells assessed as reduction in cell viability resazurin reagent based fluorescent assay; format: functional; procedure, shortened: as §1

Chain of Sigma non-opioid intracellular receptor 1 (Q99720 whole entry): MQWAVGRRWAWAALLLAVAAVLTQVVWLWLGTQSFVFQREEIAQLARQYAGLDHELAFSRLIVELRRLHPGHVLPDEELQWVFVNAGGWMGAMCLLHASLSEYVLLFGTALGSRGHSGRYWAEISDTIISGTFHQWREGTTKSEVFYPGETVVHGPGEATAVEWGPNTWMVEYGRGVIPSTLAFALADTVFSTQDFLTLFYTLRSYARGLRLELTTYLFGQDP

Structure (SMILES): O=C1C(CCN2CCCN(c3ccc(Cl)cc3)CC2)=Cc2cc(F)ccc21
Ki [1]: 78 nM | Ki [2]: 20 nM | pKi [2]: 7.7 | Ratio Ki [3]: 3.9

Structure (SMILES): Fc1ccc2c(c1)CC(CCN1CCCN(c3ccccn3)CC1)C2 (stereo not drawn)
Ki [1]: 22 nM | Ki [2]: 1.4 nM | pKi [2]: 8.85 | Ratio Ki [3]: 15.7

Structure (SMILES): O=C1c2ccccc2CC1CCN1CCCN(c2ccc(Cl)cc2)CC1 (stereo not drawn)
Ki [1]: 21 nM | Ki [2]: 4.4 nM | Ratio Ki [3]: 4.8

Structure (SMILES): O=C1C(CCN2CCCN(c3ccc(Cl)cc3)CC2)=Cc2cc(Cl)ccc21
Ki [1]: 4.9 nM | Ki [2]: 13 nM | pKi [2]: 7.9 | Ratio Ki [3]: 0.4

Ki [1]: 63 nM
Structure (SMILES): O=C1c2ccc(F)cc2CC1CCN1CCCN(c2ccc(Cl)cc2)CC1 (stereo not drawn)
Ki [2]: 0.6 nM | pKi [2]: 9.22 | Ratio Ki [3]: 105 | IC50 [4]: 33600 nM | IC50 [5]: 23500 nM | IC50 [6]: 20100 nM | IC50 [7]: 41300 nM

Structure (SMILES): O=C(CCCN1CCCN(c2ccc(Cl)cc2)CC1)c1ccc(F)cc1
IC50 [4]: 36000 nM | IC50 [5]: 18000 nM | IC50 [6]: 15000 nM | IC50 [8]: 5000 nM | IC50 [9]: 22000 nM | IC50 [10]: 6200 nM | IC50 [11]: 8200 nM | IC50 [12]: 2000 nM | IC50 [13]: 400 nM

Ki [1]: 44 nM
Structure (SMILES): O=C1c2ccc(F)cc2CC1CCN1CCCN(c2ccccn2)CC1 (stereo not drawn)
Ki [2]: 1.8 nM | pKi [2]: 8.75 | Ratio Ki [3]: 24.4

Ki [1]: 16 nM
Structure (SMILES): O=C1c2ccc(F)cc2CC1CCN1CCCN(c2ccc(Cl)cn2)CC1 (stereo not drawn)
Ki [2]: 0.7 nM | pKi [2]: 9.13 | Ratio Ki [3]: 22.9 | IC50 [5]: 58000 nM | IC50 [10]: 52000 nM | IC50 [12]: 42000 nM | IC50 [13]: 51000 nM

Structure (SMILES): O=C1c2ccc(Cl)cc2CC1CCN1CCCN(c2ccc(Cl)cc2)CC1 (stereo not drawn)
Ki [1]: 26 nM | Ki [2]: 19 nM | pKi [2]: 7.72 | Ratio Ki [3]: 1.4

Structure (SMILES): O=C1c2ccc(Cl)cc2CC1CCN1CCN(c2ccc(Cl)cc2)CC1 (stereo not drawn)
Ki [1]: 21 nM | Ki [2]: 18 nM | pKi [2]: 7.74 | Ratio Ki [3]: 1.2

Structure (SMILES): O/N=C(\CCCN1CCCN(c2ccc(Cl)cc2)CC1)c1ccc(F)cc1
Ki [1]: 5.1 nM | Ki [2]: 3.5 nM | pKi [2]: 8.46 | Ratio Ki [3]: 1.5 | IC50 [4]: 17000 nM | IC50 [5]: 8000 nM | IC50 [6]: 7000 nM | IC50 [8]: 4000 nM | IC50 [9]: 20000 nM | IC50 [10]: 5800 nM | IC50 [11]: 6900 nM | IC50 [12]: 1500 nM | IC50 [13]: 140 nM

Structure (SMILES): O/N=C1/c2ccc(F)cc2CC1CCN1CCCN(c2ccc(Cl)cc2)CC1 (stereo not drawn)
Ki [1]: 277 nM | Ki [2]: 407 nM | pKi [2]: 6.4 | Ratio Ki [3]: 0.7 | IC50 [5]: 8000 nM | IC50 [10]: > 200000 nM | IC50 [12]: 10000 nM | IC50 [13]: 76000 nM

Reference: ChEMBL document CHEMBL4390693, “New analogs of SYA013 as sigma-2 ligands with anticancer activity” (Bioorg Med Chem, 2019)
